Most compounds without a hit are left out; they make up all but 4.7% or so of the library.
MrgX1 PAM: allosterically activates human MrgX1 receptor signaling; Q96LB2; MrgX1-HEK293, Fluo-4 calcium flux, FDSS; hits give high values; B-score at 10 µM; hit rate 0.63% among 310,000;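 active = plate-corrected calcium response at least 3 library SD above typical, normal starting fluorescence, not activating the receptor alone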;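 also: compound read alongside a low EC10 to EC30 dose of BAM8-22 agonist; peak minus trough fluorescence over baseline measured at the second addition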
Target sequence (Q96LB2 whole entry, looked up): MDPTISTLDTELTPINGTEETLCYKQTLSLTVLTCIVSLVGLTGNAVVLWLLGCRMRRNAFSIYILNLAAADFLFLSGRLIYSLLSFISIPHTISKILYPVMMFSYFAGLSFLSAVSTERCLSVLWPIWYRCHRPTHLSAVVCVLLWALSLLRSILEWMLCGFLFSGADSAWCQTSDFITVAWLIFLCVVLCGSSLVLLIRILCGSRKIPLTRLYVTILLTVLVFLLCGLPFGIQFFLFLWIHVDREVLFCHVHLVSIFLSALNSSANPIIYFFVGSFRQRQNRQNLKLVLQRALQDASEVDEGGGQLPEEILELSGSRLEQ
MrgX1 ag: activates human MrgX1 receptor signaling; Q96LB2; MrgX1-HEK293 cells, Fluo-4 calcium fluorescence, agonist mode; hits give high values; B-score at 10 µM; hit rate 0.44% among 310,000; AID 588627;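 active = calcium response B-score plate-corrected fluorescence ratio at least 3 library SD, with starting fluorescence B-score inside 5 SD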
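Test system: Stable human MrgX1 HEK293 cell line | Schedule: Overnight plating before 1 h dye loading | Read-out basis: Baseline-normalised fluorescence change ratio, B-scored | Detection: Kinetic calcium dye fluorescence, Fluo-4 NW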
RGS4 pot: RGS4 potentiation or activation | HEK293 M3R/inducible RGS4, carbachol calcium flux Fluo4; hits give low values | B-score at 10 µM | hit rate 0.92% among 310,000;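 active = B-score of the integrated calcium signal more than 4 SD below the library mean, with starting fluorescence not abnormally high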;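 also: negative B-score means reduced calcium response which marks RGS4 activation or potentiation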
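Assay system: Inducible-RGS4 HEK293 cells carrying M3 receptor | Schedule: Compound preincubation 20 min at room temperature before agonist | Signal: Kinetic calcium fluorescence imaging with Fluo4-AM dye, 2 µM | Read-out basis: B score from integrated fluorescence ratio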
RGS4 inh: inhibitors of human RGS4; P49798; HEK293 M3R/RGS4 inducible, Fluo-4 calcium flux; hits give high values; triggered by carbachol at its EC20; B-score at 10 µM; hit rate 0.45% among 310,000; AID 463165;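 active = B-score, a plate-corrected calcium signal, over three deviations above library mean, with baseline fluorescence within five deviations of library mean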;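 also: RGS4 expression induced by doxycycline in cells with stable M3 receptor; B-score is computed from the integrated fluorescence ratio over baseline after carbachol; higher B-score means a larger calcium signal and so more RGS4 inhibition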
Target sequence (P49798 whole entry, looked up): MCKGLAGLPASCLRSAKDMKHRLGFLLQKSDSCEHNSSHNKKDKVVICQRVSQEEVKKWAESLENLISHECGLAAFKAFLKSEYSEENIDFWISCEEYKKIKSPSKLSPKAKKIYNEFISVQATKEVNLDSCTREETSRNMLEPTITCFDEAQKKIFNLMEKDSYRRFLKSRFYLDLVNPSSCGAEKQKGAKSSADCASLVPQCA
Cl transport mod: KCC2 (human) Cl- transport modulation; Q9H2X9; KCC2 cells, thallium flux FluoZin-2 fluorescence; B-score of Tl+ flux slope (higher = more flux/activation; lower = inhibition) at 10 µM; hit rate 2.2% among 190,000; AID 1456;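 active = thallium flux slope and its plate-corrected score both differing from the plate sample mean at a set confidence after two filtering rounds, in either direction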;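 also: slope of fluorescence scaled to starting intensity during 10 to 20 s after thallium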
MrgX1 antag: antagonists of human MrgX1 receptor; Q96LB2; MRGX1-HEK293 calcium flux, Fluo-4, BAM8-22 antagonism; hits give low values; B-score at 10 µM; hit rate 1.3% among 310,000;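 active = calcium-response B-score plate-corrected more than 3 library SD below zero, starting fluorescence within 5 deviations, no agonist response on first addition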;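 also: peak minus trough fluorescence over baseline after final BAM8-22 challenge near maximal dose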
KCC2 secondary: confirmation of human KCC2 transport modulators. shares compounds with Cl transport mod. HEK293-KCC2, thallium flux, FluoZin2 fluorescence; hits give high values. normalised thallium flux (F/F0 slope) at 10 µM. hit rate 15% among 3,700. AID 1713;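 active = thallium flux slope above the same plate's solvent-only control mean plus 3 SD; inconclusive = the two replicate wells disagree; inactive = no significant difference from solvent-only control wells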
KCC2 bumet counter: thallium flux despite bumetanide block in KCC2 cells, secondary assay 3; shares compounds with Cl transport mod; HEK293-KCC2 + bumetanide/ouabain, thallium flux FluoZin2; hits give high values; normalized thallium flux at 10 µM; hit rate 49% among 3,700; AID 1714;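 active = thallium entry rate above the same plate's blocked-transporter control wells by more than 3 SD; inconclusive = the two repeat wells disagree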;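 also: raw slope of fluorescence over initial fluorescence between 10 and 20 s after thallium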
KCC2 sec2: confirmation of human KCC2 transport modulators; shares compounds with Cl transport mod; HEK293-KCC2, thallium flux FluoZin2 fluorescence; actives lie on both sides; F/F0 rise rate, 10–20 s post-thallium; normalized thallium flux at 10 µM; hit rate 23% among 3,700;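 active = thallium flux slope more than 3 SD above or below the plate's solvent-only control mean, mostly below; inconclusive = the two repeat wells disagreed; inactive = no significant shift from solvent-only controls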;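 also: raw slope with 0.1% DMSO as baseline and bumetanide as block control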
HEK293 Tl flux: counter-screen for KCC2 modulators: effect in parental HEK293 cells | shares compounds with Cl transport mod | thallium flux FluoZin2, ouabain; baseline-ratio fluorescence slope, 10–20 s after thallium | thallium flux rate (normalised fluorescence) at 10 µM | hit rate 46% among 3,700 | AID 1716;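 active = thallium flux rate significantly above the same plate's solvent-only control wells, beyond their mean plus 3 SD; inconclusive = the two replicate wells gave conflicting results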
KCC2 ouabain: modulates human KCC2 on retest with ouabain; shares compounds with Cl transport mod; HEK293-KCC2, thallium flux FluoZin2 fluorescence; bidirectional: low = inhibitor, high = activator; raw Tl+ flux slope (below DMSO = inhibition, above = activation) at 10 µM; hit rate 48% among 3,700; AID 1717;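 active = thallium flux slope beyond 3 SD from same-plate DMSO control mean in most replicates, usually higher, sometimes lower; inconclusive = repeat tests gave conflicting results; inactive = no significant difference from controls in most replicates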;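 also: slope of initial-normalized fluorescence between seconds 10 and 20 after thallium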
HEK293 Tl flux2: parental HEK flux effect, counter-screen 2. AID 1718. HEK293 parental, thallium flux FluoZin-2 fluorescence slope. hit rate 33% among 3,700. thallium flux slope at 10 µM. shares compounds with Cl transport mod;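 active = thallium flux slope above the same plate's solvent-control mean plus 3 SD in both duplicate wells; inconclusive = duplicate wells that disagreed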;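 also: run without ouabain in cells lacking the KCC2 cotransporter; slope of fluorescence scaled to its starting value between 10 and 20 s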
RGS4 inh valid: validation of RGS4 inhibitors. HEK293 M3R/RGS4, carbachol calcium Fluo-4 fluorescence; carbachol added at its EC20; 0 = buffer wells, 100 = carbachol control. AID 492999. hit rate 65% among 1,700. calcium response, % at 10 µM. shares compounds with RGS4 inh;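 active = duplicate-averaged calcium response above the buffer-only control mean plus 5 SD of those controls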;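 also: integrated fluorescence ratio F max minus min over baseline F0; higher response in RGS4-induced cells means RGS4 inhibition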
M3R Ca ctr: counter-screen for RGS4 inhibitors: effect in non-induced cells; shares compounds with RGS4 inh; HEK293 M3R non-induced, carbachol calcium Fluo-4; submaximal (EC20) carbachol stimulus; buffer wells 0%, carbachol control wells 100%; activity (percent), % at 10 µM; hit rate 20% among 1,900; AID 493000; call rule not given here;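 also: RGS4 induction absent so cells express M3R without RGS4; higher means more calcium signal and flags a non-specific hit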
RGS4 inh ctr2: second RGS4 inhibitor counter-screen in uninduced cells lacking carbachol; shares compounds with RGS4 inh; HEK293 M3R/RGS4 non-induced, Fluo-4 calcium, no carbachol; normalised: buffer wells 0%, carbachol wells 100%; calcium response (agonist-mode artifact), % at 10 µM; hit rate 22% among 1,900; AID 493001;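 active = duplicate-averaged calcium rise in uninduced cells above buffer wells' mean plus 5 SD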
The depositor's hits bear a star; i = inactive; ? = inconclusive; · = not tested or not shown.

SMILES	MrgX1 PAM	MrgX1 ag	RGS4 pot	RGS4 inh	Cl transport mod	MrgX1 antag	KCC2 secondary	KCC2 bumet counter	KCC2 sec2	HEK293 Tl flux	KCC2 ouabain	HEK293 Tl flux2	M3R Ca ctr	RGS4 inh ctr2	others
COc1ccc2cc(S(=O)(=O)N3CCOCC3)ccc2c1	i	i	i	i	·	i	·	·	·	·	·	·	·	·
COc1ccc(C)cc1NC(=O)C(=O)NCc1ccncc1	i	i	i	i	0.503	i	·	·	·	·	·	·	i	i	RGS4 inh valid=i
CCCCN(C(=O)c1cccs1)C1CCS(=O)(=O)C1 (centres undefined)	i	i	i	i	·	i	·	·	·	·	·	·	·	·
CC(Oc1ccc(Cl)cc1)c1ccnn1S(=O)(=O)c1ccc(Cl)cc1 (centres undefined)	i	i	i	i	·	i	·	·	·	·	·	·	·	·
O=C(OCn1ncc(Cl)c(Cl)c1=O)c1ccccc1Cl	i	i	i	7.4*	-4.25*	i	0.00851	0.0066	0.0317	?	0.0153*	0.0109	40.5%*	i	RGS4 inh valid=15.0%*
Cc1cc(=O)[nH]c(SCC(=O)Nc2nc(-c3ccccc3)cs2)n1	i	i	i	i	-7.13*	i	0.00791	0.00626	0.0338	0.0038	0.0147*	0.0114	i	i
COC(=O)C(NC(=O)CCc1nnc2ccc(N3CCCCC3)nn12)C(C)C (centres undefined)	i	i	i	i	·	i	·	·	·	·	·	·	·	·
CCn1c(=O)c2cc(C(=O)N(C)c3cc(C)ccc3OC)sc2c2ccccc21	i	i	i	6.05*	-2.97*	i	0.00851	?	0.0331	0.00556*	0.0187	?	59.5%*	i	RGS4 inh valid=30.5%*
O=c1cc(NS(=O)(=O)c2ccccc2)nc(SCc2ccccc2Cl)[nH]1	i	i	i	i	-0.0745	i	·	·	·	·	·	·	·	·

Compound activity: PubChem BioAssay, several laboratories
